# Source: PubChem BioAssay
# M1 ag: activates human CHRM1 receptor | P11229 | AID 588814 | CHO-K1 hM1, Fluo-8 calcium fluorescence, agonist mode; 0% DMSO, 100% acetylcholine EC100 | activation, % at 3 µM | hit rate 0.33% among 360,000;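 active means activation above the run's mean compound activation plus 3 SD, cut at about 16% in these data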;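 further: peak over basal fluorescence ratio within a 140 s kinetic read after compound addition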
# CHRM1 PAM: positive allosteric modulators of human M1 muscarinic receptor; P11229; CHO-K1 hM1, Fluo-8 calcium fluorescence, ACh EC20; 0% = ACh EC20, 100% = maximal ACh; activation, % at 3 µM; hit rate 0.088% among 360,000; AID 588819; in the data active means activation above about 19%, passing the limit was not always enough
# CHRM5 PAM: CHRM5 positive allosteric modulation. activation, % at 3 µM. P08912. hit rate 0.3% among 360,000. CHO-K1 hM5, Fluo-8 calcium, ACh EC20 PAM; 0% = ACh EC20, 100% = ACh EC100;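 active means activation above the run cutoff, the mean activation of all test compounds plus 3 SD, cut at about 18% in these data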
# Target sequence (P08912 whole entry, looked up): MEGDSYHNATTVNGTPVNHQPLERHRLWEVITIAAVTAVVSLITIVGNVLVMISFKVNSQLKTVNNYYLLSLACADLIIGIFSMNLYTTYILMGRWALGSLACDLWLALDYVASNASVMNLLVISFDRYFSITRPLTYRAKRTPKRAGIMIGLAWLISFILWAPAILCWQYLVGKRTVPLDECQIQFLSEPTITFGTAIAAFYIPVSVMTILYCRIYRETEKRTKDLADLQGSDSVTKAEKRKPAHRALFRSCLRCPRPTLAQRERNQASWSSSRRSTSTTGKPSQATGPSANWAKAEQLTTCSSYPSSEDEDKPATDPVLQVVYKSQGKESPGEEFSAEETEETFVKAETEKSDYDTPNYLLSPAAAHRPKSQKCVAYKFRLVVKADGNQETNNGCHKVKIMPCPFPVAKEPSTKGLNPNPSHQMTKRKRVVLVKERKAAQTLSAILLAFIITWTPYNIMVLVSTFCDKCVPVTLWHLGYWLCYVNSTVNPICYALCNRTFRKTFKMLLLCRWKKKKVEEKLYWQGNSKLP
#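 System: CHO-K1 hM5 cells. Reagent: acetylcholine, EC20 level. Compound dosing: single dose, 3 µM nominal final test concentration. Timing: Post-acetylcholine fluorescence recording 140 s. Detection: Fluo-8 calcium fluorescence. Read-out: % activation, ACh-normalized. Benchmarks: ACh EC20 and EC100 wells. Repeats: singlicate, one well per test compound.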
# CHRM5 antagonist: blocks acetylcholine activation of human M5 receptor; P08912; CHO-hM5 cells, Fluo-8 calcium fluorescence, ACh EC80; inhibition, % at 3 µM; hit rate 0.59% among 360,000;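 active means inhibition above a per-plate cutoff, the mean of that plate's test compounds plus 3 SD, cut at about 27% in these data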;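 further: 0% = acetylcholine EC80 with DMSO and 100% = DMSO without agonist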
# CHRM1 antagonist: blocks human M1 muscarinic receptor. P11229. CHO-K1 hM1, Fluo-8 calcium fluorescence, ACh EC80 antagonist. inhibition, % at 3 µM. hit rate 1.3% among 360,000. AID 588852;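 active means percent inhibition above its own plate's cutoff, namely the mean of that plate's compound wells plus 3 SD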;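 further: peak over basal fluorescence ratio during 140 s after agonist addition; 0% = ACh EC80 plus DMSO and 100% = DMSO alone without agonist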
# M5 ag: CHRM5 agonism in calcium assay; activation, % at 3 µM; AID 624037; hit rate 0.19% among 360,000; P08912; CHO-K1 hM5 cells, Fluo-8 calcium fluorescence; 0% DMSO wells, 100% maximal acetylcholine response;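 active means activation above the run's mean over test compounds plus 3 SD, cut at about 23% in these data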;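 further: signal is peak over basal fluorescence ratio across the kinetic read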
# * hit, by the source's call. Sampled rows, rich in hits. Any-hit rate of the full collection: about 2.1%.
SMILES,M1 ag,CHRM1 PAM,CHRM5 PAM,CHRM5 antagonist,CHRM1 antagonist,M5 ag
CSCCC(c1nnnn1C1CCCCC1)N1CCC(n2c(=O)[nH]c3ccccc32)CC1 (stereo not given),-2,-16,-15,18,34*,8
CC(C)(C)c1ccc(C(=O)C2CCCN(C3CCC3)C2)cc1 (stereo not given),-7,-22,-1,6,52*,-15
c1ccc(NC2=NCCCS2)cc1,-10,-2,-5,14,-2,-6
O=C1/C(=C/c2cc([N+](=O)[O-])ccc2Cl)N2CCC1CC2,-7,9,1,14,-5,1
CCOC(C(=O)OCC(O)CN(CC)CC)(c1ccccc1)c1ccccc1 (stereo not given),-6,2,-10,-1,-2,-13
CN1OCC2Cn3c(nc4ccccc43)C21 (stereo not given),5,27*,4,5,-13,1
CSCCC(c1nnnn1Cc1ccccc1)N1CCC(n2c(=O)[nH]c3ccccc32)CC1 (stereo not given),-2,-3,-12,7,-13,30*
CCCCOc1ccc(CN2CCN(CCO)CC2)cc1,-8,-19,7,-9,33*,-10
COC(=O)[C@@H](c1ccccc1)C1CCCCN1 (stereo not given in full),-14,-5,-22,21,12,-6
CC(CC(C#N)(c1ccccc1)c1ccccc1)N1CCOCC1 (stereo not given),-9,-30,-29,13,99*,-12
CCOC(C(=O)OCCC[N+](C)(CC)CC)(c1ccccc1)c1ccccc1,-15,-35,-22,55*,98*,-6
O=C1CC(N2CCC(n3c(=O)[nH]c4ccccc43)CC2)C(=O)N1c1ccc(F)cc1 (stereo not given),1,-9,-8,1,0,4
Nc1c2c(nc3sc4c(c13)CCCC4)CCCCC2,-3,-20,-2,-1,36*,-7
O=C1NC(=O)C(CCc2ccccn2)(Cc2ccc3c(c2)OCO3)C(=O)N1CCc1ccccc1 (stereo not given),-2,-7,-10,-3,16,-7
C[N+]1(C)[C@@H]2CC[C@H]1CC(OC(=O)[C@@H](CO)c1ccccc1)C2 (stereo not given in full),-9,-29,-22,99*,102*,-10
CCOC(=O)C1(CCc2ccccc2)CCN(Cc2cccc3c2OCO3)CC1,-13,-34,-20,16,34*,-9
CCOC(=O)C1(c2ccccc2)CCN(CCC(C#N)(c2ccccc2)c2ccccc2)CC1,4,5,-19,21,-18,1
COC(=O)C1=C(c2ccc(F)cc2OCc2ccccc2)C[C@@H]2CC[C@H]1N2C(=O)NCc1ccccc1C(F)(F)F,-9,-24,-21,21,32*,-4
COc1cccc(C(c2nnnn2C2CCCCC2)N2CCC3(CC2)C(=O)NCN3c2ccccc2)c1OC (stereo not given),2,6,-1,9,-24,4
C[N+]1(C)C2CCC1CC(OC(=O)c1c[nH]c3ccccc13)C2 (stereo not given),-8,-7,-7,0,-26,-1
COCc1cc(OC(=O)N(C)C)nc2c1c(C)nn2C,-1,9,0,2,-13,1
CCOC(=O)C1(CCc2ccccc2)CCN(Cc2csc(C(C)=O)c2)CC1,-13,-9,-7,1,-5,-8
CCCC[N+]12CCC(CC1)C(C(O)(c1ccccc1)c1ccccc1)C2 (stereo not given),-7,-18,-23,8,32,-22
COc1ccc(NC2Oc3cc4c(cc3C(c3cc(OC)c(OC)c(OC)c3)C2C)OCO4)cc1 (stereo not given),7,20,19*,-11,-26,3
O=C(Cc1ccccc1)OCCN1CCCCC1,-6,-20,-23,5,34*,-13
CN1CCN(CCOC2c3ccccc3CSc3ccc(Cl)cc32)CC1 (stereo not given),-7,-23,-17,54*,99*,-2
